Screening data (PubChem BioAssay)
FXN GAA850 act: FXN promoter activators, primary screen, cell-based, luciferase luminescence, HEK293 lucGAA850. HEK293 lucGAA850 FXN promoter luciferase reporter, 24 h; percent of 10 µM SAHA response. AID 540364, 2011. activation, % at 6 µM. actives 0.56% (n = 360,000);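 active = activation above the average of all compounds screened plus 3 SD, cutoff fixed separately per campaign, cut at about 7.5% in these data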
APJ ag: agonists of human apelin receptor APJ, primary screen, CHO-K1 cells, PathHunter beta-arrestin, luminescence; P35414; 0% DMSO wells, 100% apelin; activation, % at 20 µM; actives 0.11% (n = 330,000);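 active = activation more than six SD over the plate average, tested at 20 µM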
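Material: engineered CHO-K1 APJ arrestin reporter cells; amount: 1000 CHO-K1 reporter cells seeded per well; incubation: compound stimulation 90 min at 25 °C, detection 60 min; signal: luminescent beta-gal fragment complementation, chemiluminescent substrate; read-out basis: APJ agonist activity; controls: DMSO-only wells as negative, 10 nM Apelin-13 as positive control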
CCR6 antagonist: CCR6 receptor antagonists, primary screen, cell-based, CHO-K1, luminescence, beta-arrestin, uHTS; C-C chemokine receptor type 6 (Homo sapiens), P51684; CHO-K1 CCR6 PathHunter beta-arrestin, CCL20-stimulated; inhibition, % at 20 µM; actives 0.49% (n = 340,000); AID 493098, 2011;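 active = compounds whose inhibition of the agonist-driven luminescence signal at 20 µM reaches about 50%, limit read from the data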;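 note: cells stimulated with CCL20 at 14 nM final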
EBI2 block: EBI2 receptor antagonists, beta-arrestin recruitment, primary screen, cell-based, luminescence, 7a,25-OHC stimulation, uHTS; G-protein coupled receptor 183 (Homo sapiens), P32249; 7a,25-OHC stimulated; inhibition, % at 5 µM; actives 0.81% (n = 360,000); in the data active = inhibition above about 38%;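 note: enzyme fragment complementation signal reports receptor beta-arrestin coupling in cells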
Target sequence (P32249 whole entry, looked up, the tested form may be a part): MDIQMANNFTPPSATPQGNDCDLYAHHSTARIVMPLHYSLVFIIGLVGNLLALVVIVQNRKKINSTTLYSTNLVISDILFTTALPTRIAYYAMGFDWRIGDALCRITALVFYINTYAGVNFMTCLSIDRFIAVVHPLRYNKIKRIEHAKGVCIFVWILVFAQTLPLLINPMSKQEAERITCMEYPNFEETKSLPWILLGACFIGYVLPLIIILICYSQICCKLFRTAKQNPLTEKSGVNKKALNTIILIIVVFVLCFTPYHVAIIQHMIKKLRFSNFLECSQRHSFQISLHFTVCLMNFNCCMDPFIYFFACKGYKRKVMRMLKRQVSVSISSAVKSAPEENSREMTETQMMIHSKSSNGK
APJ antagonist: antagonists of human apelin receptor APJ, primary screen, CHO-K1 cells, beta-arrestin complementation, luminescence | P35414 | inhibition, % at 20 µM | actives 0.32% (n = 330,000) | AID 2521, 2010;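 active = inhibition above about 40% at 20 µM, limit read from the data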;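 note: cells challenged with 10 nM apelin-13 agonist together with compound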
CXCR6 inh: CXCR6 receptor inhibitors, primary screen, cell-based, beta-arrestin, luminescence, CHO-K1 PathHunter, 1536-well; actives 0.36% (n = 360,000); C-X-C chemokine receptor type 6 (Homo sapiens), O00574; inhibition, % at 20 µM; in the data active = inhibition above about 34%, passing the limit was not always enough;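 note: antagonist mode with CXCL16 agonist at 10 nM final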
Target sequence (O00574 whole entry, looked up): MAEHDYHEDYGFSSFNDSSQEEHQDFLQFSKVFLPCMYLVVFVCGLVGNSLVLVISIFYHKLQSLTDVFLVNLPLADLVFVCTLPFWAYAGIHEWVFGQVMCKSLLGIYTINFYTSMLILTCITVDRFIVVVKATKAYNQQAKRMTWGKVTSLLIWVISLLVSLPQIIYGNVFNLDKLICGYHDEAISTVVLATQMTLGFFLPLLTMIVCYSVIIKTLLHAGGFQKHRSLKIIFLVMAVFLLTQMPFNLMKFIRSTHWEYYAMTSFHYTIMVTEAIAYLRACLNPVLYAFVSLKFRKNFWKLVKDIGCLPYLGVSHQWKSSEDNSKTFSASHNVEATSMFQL
GAA30 counter: GAA30 FXN promoter activators, confirmation, counter-screen for GAA850 frataxin promoter activator project, cell-based, luminescence, HEK293, lucGAA30, triplicate | AID 588350, 2011 | actives 66% (n = 1,900) | activation, % at 6 µM | HEK293 lucGAA30 FXN promoter luciferase, 24 h; DMSO = 0%, 5 µM ipriflavone = 100% | shares compounds with FXN GAA850 act;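 active = mean activation above the mean of solvent-only control wells plus 3 SD, cut at about 22% in these data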;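 note: counterscreen of GAA850 promoter hits where activity marks nonselective or luminescence artifacts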
GAA850 confirm: FXN GAA850 promoter activators in reporter cells, confirmation, cell-based, luminescence, HEK293 lucGAA850, triplicate; actives 86% (n = 1,900); HEK293 lucGAA850 FXN promoter luciferase reporter, 24 h; 100% = activation by SAHA; activation, % at 6 µM; shares compounds with FXN GAA850 act;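 active = mean activation above a set limit taken from the primary screen, cut at about 8% in these data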
Of the large screens only hits and unclear results are named; the others gave an inactive call (follow-up assays come after a bar, where shown); ! = repeats disagree. In the library only some 2% were active in any assay of this set; here they are far more common.

Cn1/c(=N\NC(=O)c2ccccc2Cl)sc2ccccc21	FXN GAA850 act 8.1 | GAA30 counter 104 | GAA850 confirm 27
COc1cc(C)ccc1OCc1cc(C(=O)N2CCC(c3ccc(F)cc3)C2)no1 (centres undefined)	FXN GAA850 act 8.9 | GAA30 counter 117.3 | GAA850 confirm 35.4
CC(c1nc2ccccc2n1Cc1ccccc1)N1CCCCC1 (centres undefined)	none
CCC(=O)c1ccc(OCc2ccc(C(=O)OC)cc2)c(OC)c1	none
COc1ccc(/C=C/C(=O)OCC(=O)c2cc(C)ccc2C)cc1	none (no result: APJ ag, CCR6 antagonist, APJ antagonist)
Clc1ccc(-c2csc3ncnc(Cl)c23)cc1	none
CC1=C(C(=O)OCc2ccc3c(c2)OCO3)C(c2ccc(Cl)cc2)NC(=O)N1 (centres undefined)	none
CC1=NNC(=O)/C1=C\c1cn(-c2ccccc2)nc1-c1ccccc1	FXN GAA850 act 8.0, EBI2 block 63 (no result: APJ ag, APJ antagonist) | GAA30 counter inactive | GAA850 confirm 15
CCOC(=O)N(C)C[C@H]1OCc2cnnn2CCCC(=O)N([C@H](C)CO)C[C@H]1C	none (no result: APJ ag, CCR6 antagonist, APJ antagonist)
O=C(NCCc1ccc(O)c(O)c1)C1COc2ccccc2O1 (centres undefined)	FXN GAA850 act 8.8 | GAA30 counter inactive | GAA850 confirm 18
CC1(C)C2CCC(C2)C1(C)NC(=O)CNCC1CCCCC1 (centres undefined)	FXN GAA850 act 10.2 | GAA30 counter 30.2 | GAA850 confirm 14.3
O=S(=O)(CC(CN1CCCCC1)N1CCCCC1)c1ccccc1 (centres undefined)	FXN GAA850 act 8.4 | GAA30 counter 76 | GAA850 confirm 30
COc1ccc(C(C)=NNc2ccc([N+](=O)[O-])cc2S(=O)(=O)Nc2ccccc2C(=O)O)c(OC)c1	none
C[C@@H]1CN([C@H](C)CO)S(=O)(=O)c2ccc(C#CCN(C)C)cc2O[C@@H]1CN(C)Cc1ccccc1F	none (no result: APJ ag, CCR6 antagonist, APJ antagonist)
COc1ccnc(Oc2ccc(C)cc2)c1C#N	none
CCn1c(NC)cc(=O)n(C)c1=O	none
CCOC(=O)[C@@H]1[C@H]2COc3ccccc3[C@@H]2N2C(=O)N(c3cccc(C)c3)C(=O)[C@]12C	none
Cc1cccc(Oc2ncnc(N)c2[N+](=O)[O-])c1C	none
COc1ccc(-c2nc(C#N)c(NCCc3ccccc3)o2)cc1OC	FXN GAA850 act 8.2 | GAA30 counter 99.5 | GAA850 confirm 34.4
O=[N+]([O-])c1ccccc1CNCCCCCO	none
CCOC(=O)c1[nH]c(C)c(C(=O)C(C)C)c1C	FXN GAA850 act 8.8 | GAA30 counter 77 | GAA850 confirm 24
CCCN1C(=O)/C(=C/c2cc(C)n(C)c2C)SC1=Nc1ccc(OC)cc1	FXN GAA850 act 15 | GAA30 counter inactive | GAA850 confirm 12
CN1CCSc2ccc(C(=O)Nc3ccc(Cl)cc3)cc21	FXN GAA850 act 7.8 | GAA30 counter 120 | GAA850 confirm 45
Cc1ccccc1/C=N/Nc1ncnc2nc[nH]c12	FXN GAA850 act 8.4 | GAA30 counter 64 | GAA850 confirm 21
CCC(=O)c1ccc(OCc2ccccc2)c(OC)c1	FXN GAA850 act 7.8 | GAA30 counter 101 | GAA850 confirm 38
COC(=O)c1ccc(NC(=O)c2cc(-c3ccncc3)nc3ccccc23)cc1	none
CC1(C)C(=O)NCCN1C(=O)CCC(=O)O	FXN GAA850 act 7.9 | GAA30 counter inactive | GAA850 confirm inactive
CCOc1cc([N+](=O)[O-])c2nc(N)sc2c1	FXN GAA850 act 7.9 | GAA30 counter 39 | GAA850 confirm 19
COc1ccc(C2CC(=O)N(C)c3ccccc3S2)cc1OC (centres undefined)	FXN GAA850 act 8.4 | GAA30 counter 122 | GAA850 confirm 45
O=C1c2cccc3cccc(c23)C(=O)N1Cc1ccccn1	none (no result: APJ ag, CCR6 antagonist, APJ antagonist)
CC(C)c1cc(Cn2c3ccccc3c(=O)n2C(C)Cn2cc(CCc3ccccc3)nn2)on1 (centres undefined)	none (no result: FXN GAA850 act, APJ ag, CCR6 antagonist, APJ antagonist, CXCR6 inh)
Cc1ccc(-c2nnn(CC(=O)N(CC3CCCO3)C(C(=O)NC3CCCCC3)c3ccc(F)cc3)n2)o1 (centres undefined)	FXN GAA850 act 8.3 | GAA30 counter 22 | GAA850 confirm 8.4
COC(=O)[C@]12CCCCC=C1N(Cc1ccccc1)C(=O)[C@H](CC(=O)NCc1ccccc1)C2	none (no result: FXN GAA850 act, APJ ag, CCR6 antagonist, APJ antagonist)
CN1CCN(C(=O)c2cc3cc(F)ccc3[nH]2)CC1	none
O=C(O)c1cccc(N/N=C/c2sc(N3CCOCC3)nc2-c2ccccc2)c1	FXN GAA850 act 11 | GAA30 counter 133 | GAA850 confirm 39
CCc1nc2ccc(C(=O)NCCc3c[nH]c4ccccc34)cn2c1N(C)Cc1ccc(N(C)C)cc1	none (no result: APJ ag, CCR6 antagonist, APJ antagonist)
c1ccc2c(c1)CCc1ccccc1C2=C1CCNCC1	none
COc1ccnc(Oc2ccc3ccccc3c2)c1C#N	FXN GAA850 act 8.2 | GAA30 counter 82 | GAA850 confirm 25
CC(=O)c1ccc2oc3ccccc3c(=O)c2c1	FXN GAA850 act 8.6 | GAA30 counter 87.2 | GAA850 confirm 32.9
O=C1Nc2ccc(Br)cc2/C1=C/C(=O)c1ccccc1	FXN GAA850 act 11, EBI2 block 79 (no result: APJ ag, CCR6 antagonist, APJ antagonist) | GAA30 counter inactive | GAA850 confirm 17
O=C(/C=C/[C@H]1O[C@@H](n2ccc(=O)[nH]c2=O)[C@H](O)[C@@H]1O)NCc1cccs1	none (no result: FXN GAA850 act, APJ ag, CCR6 antagonist, APJ antagonist)
CN1/C(=C/C(=O)c2nc(S(C)(=O)=O)ncc2Cl)C(C)(C)c2ccccc21	FXN GAA850 act 9.8, EBI2 block 58 | GAA30 counter inactive | GAA850 confirm inactive
CC1=C(C(=O)N(C)C)CC(CC(=O)NCCCCc2ccccc2)C(=O)N1Cc1ccc(C(C)(C)C)cc1 (centres undefined)	none (no result: APJ ag, CCR6 antagonist, APJ antagonist)
CN(C)CCCN1C(=O)c2cccc3c([N+](=O)[O-])ccc(c23)C1=O	FXN GAA850 act 7.7 (no result: APJ ag, CCR6 antagonist, APJ antagonist) | GAA30 counter inactive | GAA850 confirm 12
CC[C@@]12C(=O)N(c3cccc(Br)c3)C(=O)N1[C@H](c1ccc(OC)cc1)[C@@H]1C(=O)N(C(C)(C)C)C(=O)[C@@H]12	FXN GAA850 act 11.0 | GAA30 counter 39.1 | GAA850 confirm 9.2
CN(CCCS(=O)(=O)[O-])c1ccc(/C=C/c2ccc3ccccc3[n+]2C)cc1	none
O=C(NNc1cc(N2CCCC2)nc(N2CCCC2)n1)c1ccc([N+](=O)[O-])cc1	none
CCOC(=O)c1[nH]c(C)c(CC(C)C)c1C	FXN GAA850 act 8.5 | GAA30 counter 40 | GAA850 confirm 15
